EBV gp42 block: Epstein-Barr virus gp42 inhibitors, primary screen, biochemical, uHTS, fluorescence polarization; AID 1085, 2008; actives 0.42% (n = 220,000); inhibition, % (tested at 21.74 µM); Fluorescence polarization binding assay, mP read-out; in the data active = inhibition above about 50%
Target sequence (Q1HVG2 whole entry, looked up): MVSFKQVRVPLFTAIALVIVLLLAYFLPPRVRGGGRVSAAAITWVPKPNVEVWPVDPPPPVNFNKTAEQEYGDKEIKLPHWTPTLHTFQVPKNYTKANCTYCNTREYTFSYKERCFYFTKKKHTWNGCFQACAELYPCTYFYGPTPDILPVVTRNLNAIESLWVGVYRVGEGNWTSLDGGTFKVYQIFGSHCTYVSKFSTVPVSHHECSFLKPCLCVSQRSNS
MPTP inh: mitochondrial permeability transition pore inhibitors, primary screen, biochemical, isolated mouse mitochondria, absorbance; Ca2+ swelling absorbance, 30 min; inhibition, % at 10 µM; actives 1.4% (n = 360,000); AID 602449, 2012;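 active = inhibition of 50% or more, scaled per plate between neutral and stimulator controls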
GRIN3A LBD mod: binders of NR3A ligand-binding domain, primary screen, biophysical, differential scanning fluorimetry, uHTS; actives 2.5% (n = 340,000); Tm shift relative to glycine control, % at 25 µM; NR3A LBD differential scanning fluorimetry, Tm shift; 0% = protein alone, 100% = glycine-bound protein;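 active = melting temperature shift of at least 10% of the positive control shift, at one fixed dose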
Tb MetRS inh: T. brucei MetRS inhibitors, primary screen, biochemical, luminescence. methionyl-tRNA synthetase (Trypanosoma brucei brucei). purified T. brucei MetRS, ATP depletion, Kinase-Glo luminescence. inhibition, % at 11.9 µM. actives 0.4% (n = 360,000);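 active = inhibition above a per-plate cutoff of the control wells' mean inhibition plus 3 SD, cut at about 5.5% in these data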
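System: purified T. brucei MetRS enzyme / Detection: Kinase-Glo luciferase luminescence reporting remaining unconsumed ATP / Medium: HEPES buffer with MgCl2, KCl, DTT, spermine, BSA, pyrophosphatase / Replication: singlicate, one well per compound / Evaluation: percent inhibition relative to median high and low control wells / Schedule: 2 h aminoacylation at 25 °C after 15 min preincubation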
WT yeast gro inh: growth inhibition of WT strain, primary screen, mitochondrial fusion inhibitor project, WT and mutant strains, chemical genetic; inhibition, % at 10 µM; actives 2.1% (n = 190,000); mitochondrial fusion phenotypic screen; in the data active = inhibition above about 58%; tested in S. cerevisiae
CHOP inhibitor: inhibitors of CHOP promoter induction, primary screen, cell-based, unfolded protein response, luciferase reporter | CHO-K1 CHOP-promoter luciferase, tunicamycin-induced, 15-18 h | inhibition, % at 10 µM | actives 3.8% (n = 220,000);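 active = compounds that reduced the stress-induced luciferase reporter signal by more than about 70% of percent inhibition, limit read from the data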
Tb MetRS conf: T. brucei MetRS inhibitors, confirmation, biochemical, luminescence | actives 93% (n = 1,400) | inhibition, % at 11.9 µM | T. brucei MetRS enzyme, luminescence (ATP depletion) | AID 624412, 2012 | shares compounds with Tb MetRS inh; in the data active = inhibition above about 7%
Jurkat cytotox: Jurkat T cell cytotoxicity, cytotoxicity control for T. brucei MetRS inhibitor project, luminescence, high throughput | shares compounds with Tb MetRS inh | Jurkat cells viability, ATP luminescence | inhibition, % at 8.3 µM | actives 12% (n = 1,400); in the data active = inhibition above about 15%
Tb MetRS inh FP: T. brucei MetRS inhibitors, orthogonal assay for T. brucei MetRS inhibitor project, biochemical, fluorescence polarization; shares compounds with Tb MetRS inh; purified T. brucei MetRS; inhibition, % at 11.9 µM; actives 44% (n = 1,400); AID 651607, 2012; in the data active = inhibition above about 17%
Numbers stand for hits; n = inactive; x = not tested or not shown. An excerpt weighted towards active compounds, which were near 6.4% of everything screened.

SMILES	EBV gp42 block	MPTP inh	GRIN3A LBD mod	Tb MetRS inh	WT yeast gro inh	CHOP inhibitor	Tb MetRS conf	Jurkat cytotox	Tb MetRS inh FP
Cc1ccc(NC(=O)CS(=O)CC(=O)Nc2ccc3c(c2)OCO3)cc1Cl (stereo not drawn)	n	n	30	9.8	n	n	12	n	n
COc1ccc(CNC(=O)CCC(=O)Nc2ccc(Cl)cc2)cc1	x	n	n	7.1	x	x	17.0	n	n
COc1ccc2c(CC(=O)OCC(=O)Nc3ccc4c(c3)OCO4)coc2c1	n	n	n	10.0	n	n	15	n	n
O=C(COc1ccc(F)cc1F)NNC(=O)Nc1cccc([N+](=O)[O-])c1	x	n	n	n	x	x	x	x	x
O=C(CCCN1CCN(c2ccccc2)CC1)c1ccc(F)cc1	x	n	x	n	x	x	x	x	x
O=c1c2cc(Cl)ccc2[nH]c(=S)n1Cc1ccco1	n	n	n	8.1	n	n	13	n	n
COc1ccc(N2CCN(CCNC(=O)Nc3ccc(Cl)cc3)CC2)cc1	n	n	n	12.1	n	n	25.5	n	n
Cc1nc(SCC(=O)NCc2ccccc2)c2c(=O)n(C)c(=O)n(C)c2n1	n	n	n	5.6	n	n	n	n	n
S=C(NCCSCc1ccc(Cl)c(Cl)c1)Nc1ccccc1	x	n	22.2	41.2	x	x	56.7	n	40.9
O=C(NCC(=O)N(Cc1cccs1)C(C(=O)NC1CCCC1)c1cccnc1)c1ccco1 (stereo not drawn)	n	n	n	n	n	n	x	x	x
O=C(N/N=C/c1cccc(O)c1)c1ccccc1O	n	n	n	n	x	n	x	x	x
Clc1ccc(OCc2nc(-c3ccccn3)no2)c(Br)c1	n	n	n	5.8	n	72	6.5	n	n
NC(=S)Nc1cccc(-c2n[nH]c(=S)o2)c1	n	n	n	13.6	x	n	35.4	n	16.8
CCOC(=O)c1ccccc1NC(=O)CSc1nnc(Cc2cccn2C)n1-c1ccc(F)cc1	n	n	n	n	n	n	x	x	x
CCOc1c2ccc(C(=O)NCCc3ccc(C)cc3)cc2nn1CC	n	n	n	n	n	n	x	x	x
Nc1cc(C(=O)OCC(=O)NCCNC(=O)COC(=O)c2ccc(Cl)c(N)c2)ccc1Cl	x	n	n	11.4	x	x	30.4	n	n
O=C(c1ccccc1)c1ccc(-n2cnnc2)c([N+](=O)[O-])c1	x	n	n	24.1	x	x	44.3	n	25.9
CC(C)(C)c1ccc(-c2n[nH]c(=S)n2Cc2ccccc2)cc1	x	n	n	n	x	x	x	x	x
NC(Cc1ccc(C(F)(F)F)cc1)c1csc(NC(=O)Nc2ccccc2)n1 (stereo not drawn)	x	n	x	76.9	x	x	96.2	n	90.5
CC1=NN(c2ccccc2)C(=O)C1N=Nc1cccc(O)c1 (stereo not drawn)	x	n	n	n	x	x	x	x	x
N#Cc1c(-c2ccccc2)nc(SCc2ccc(Cl)cc2)[nH]c1=O	x	n	x	n	x	x	x	x	x
Cc1ccccc1S(=O)(=O)NC1=NCCCCC1	n	n	n	n	n	n	x	x	x
CCOc1ccccc1C(=O)N/N=C/c1ccoc1	x	n	n	n	x	x	x	x	x
COc1ccc(-n2c(Cc3cccn3C)nnc2SCC(=O)Nc2cccc(Cl)c2)cc1	n	n	n	n	n	n	x	x	x
O=C(Cc1ccc(Br)cc1)Nc1cccc(S(=O)(=O)N2CCOCC2)c1	x	n	n	54.7	x	x	76.2	n	57.5
SMILES	EBV gp42 block	MPTP inh	GRIN3A LBD mod	Tb MetRS inh	WT yeast gro inh	CHOP inhibitor	Tb MetRS conf	Jurkat cytotox	Tb MetRS inh FP
CN1CC(=O)N2C(c3cccc([N+](=O)[O-])c3)c3[nH]c4ccccc4c3C[C@H]2C1=O (stereo partly drawn)	x	n	n	77.8	x	x	104.7	n	91.2
O=C(Oc1c(CN2CCOCC2)cc(Cl)c2cccnc12)c1ccc(F)cc1	n	n	n	n	n	n	x	x	x
COc1ccc(NC(=S)NCc2ccc(S(N)(=O)=O)cc2)cc1OC	n	n	n	n	n	n	x	x	x
O=C(CSCc1cc(=O)n2ccsc2n1)Nc1ccc(F)cc1	x	n	n	n	x	x	x	x	x
O=C(CNC(=O)c1ccc2c(c1)OCO2)N/N=C(Br)/C=C/c1ccccc1	n	n	n	35	n	n	52	29	42
Cc1cccc(NC(=O)CCC(=O)OCC(=O)c2ccc(Oc3ccc([N+](=O)[O-])cc3)cc2)c1	n	n	n	n	n	n	x	x	x
O=C(NCC1CCCO1)c1cccc2ccccc12 (stereo not drawn)	x	n	n	n	x	x	x	x	x
COc1ccc(OC)c(NC(=O)c2cccc(NC(=O)c3ccco3)c2)c1	x	n	x	n	x	x	x	x	x
O=C1[C@@H]2Cc3c([nH]c4ccccc34)C(c3cccc([N+](=O)[O-])c3)N2C(=O)CN1CCCO (stereo partly drawn)	x	n	n	95.6	x	x	95.4	n	92.7
O=C(O)CCCn1c(O)c(C=C2N=c3ccccc3=N2)sc1=S	n	n	n	29.0	x	n	43.8	n	19.5
CCOC(=O)C(=NC1CCS(=O)(=O)C1)NNc1ccc(Br)cc1 (stereo not drawn)	n	n	n	15	59	n	46	n	n
N#Cc1c(NC(=O)COC(=O)c2ccc(S(=O)(=O)N3CCCC3)cc2)sc2c1CCCCC2	n	n	n	n	n	n	x	x	x
CNc1nnc(-c2ccc(OC)cc2)s1	n	n	n	n	n	n	x	x	x
CCOc1ccc(CSCCNC(=S)Nc2ccccc2)cc1	n	n	n	14.4	71.1	n	25.3	16.4	n
CCOc1ccccc1NC(=O)NCc1ccccc1	n	n	n	n	n	n	x	x	x
O=Cc1cc([N+](=O)[O-])ccc1N1CCN(Cc2ccc3c(c2)OCO3)CC1	x	n	n	8.1	x	x	18	n	n
COc1ccc(C(=O)c2c[nH]c(C(=O)NCC3CCCO3)c2)cc1 (stereo not drawn)	n	n	n	n	n	n	x	x	x
O=C(COc1ccc(S(=O)(=O)N2CCOCC2)cc1)Nc1ccc(Br)cc1	x	n	n	17.6	x	x	50.2	16.8	32.6

Source: PubChem
